An excerpt weighted towards active compounds, which were near 2.2% of everything screened.
TbHK1 inh – Trypanosoma brucei hexokinase 1 inhibitors, primary screen, biochemical, G6PDH-coupled NADH absorbance, MLSCN library. AID 1430, 2008. hit rate 0.11% among 220,000. recombinant TbHK1, G6PDH-coupled NADH A340. inhibition, % at 10 µM. hexokinase 1 [Trypanosoma brucei];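 active = inhibition of 50% or more in the single-dose primary screen; inactive = inhibition below 50%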
Runt-SMMHC FRET – inhibitors of RUNX1 Runt–CBFb-SMMHC binding, primary screen, biochemical, FRET, Cerulean-Runt, Venus-CBFb-SMMHC, uHTS; Runt-related transcription factor 1 (Homo sapiens) + Core-binding factor subunit beta …; Cerulean-Runt/Venus-CBFb-SMMHC FRET ratio 530/480, 1 h; inhibition, % at 20 µM; hit rate 0.74% among 220,000; AID 1434, 2008;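 active = mean inhibition across duplicate retests at 20 µM reaching about 50%, limit read from the data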;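 also: 0% = DMSO wells and 100% = wells with excess untagged CBFb-SMMHC; inhibitors lower the FRET ratio by blocking Runt binding to CBFb-SMMHC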
Target sequence (Q01196 whole entry, looked up): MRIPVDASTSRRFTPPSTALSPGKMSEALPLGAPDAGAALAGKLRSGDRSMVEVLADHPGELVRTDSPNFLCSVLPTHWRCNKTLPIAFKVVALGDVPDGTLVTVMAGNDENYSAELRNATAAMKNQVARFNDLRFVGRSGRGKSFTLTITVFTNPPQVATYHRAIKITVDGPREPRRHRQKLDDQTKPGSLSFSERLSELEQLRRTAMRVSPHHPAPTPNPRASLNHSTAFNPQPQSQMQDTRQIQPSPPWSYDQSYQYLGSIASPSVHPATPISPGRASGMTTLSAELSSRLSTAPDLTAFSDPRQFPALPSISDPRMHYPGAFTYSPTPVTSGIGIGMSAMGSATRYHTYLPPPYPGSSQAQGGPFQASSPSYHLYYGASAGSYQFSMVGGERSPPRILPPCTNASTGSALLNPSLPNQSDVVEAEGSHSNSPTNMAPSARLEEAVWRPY
Target sequence (Q13951 whole entry, looked up): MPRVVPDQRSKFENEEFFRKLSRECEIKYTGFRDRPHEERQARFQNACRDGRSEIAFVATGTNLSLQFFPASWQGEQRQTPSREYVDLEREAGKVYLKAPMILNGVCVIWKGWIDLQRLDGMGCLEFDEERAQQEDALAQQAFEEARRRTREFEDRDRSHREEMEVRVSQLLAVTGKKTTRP
Runt-CBFb FRET – inhibitors of RUNX1 Runt–CBFb binding, primary screen, biochemical, FRET, Cerulean-Runt, Venus-CBFb, uHTS; inhibition, % at 20 µM; hit rate 0.46% among 220,000; Runt-related transcription factor 1 (Homo sapiens) + Core-binding factor subunit beta …; AID 1496, 2009; Cerulean-Runt/Venus-CBFb FRET ratio 530/480, 1 h;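 active = inhibition over about 50% at 20 µM in the single-dose screen, limit read from the data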;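 also: 0% = DMSO wells and 100% = excess unlabeled CBFb competitor control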
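Assay system: Cerulean-tagged RUNX1 Runt domain (FRET donor) fusion protein / Amount: 100 nM each of Venus-CBFb and Cerulean-Runt domain / Medium: Tris buffer pH 7.5 with salts and BSA / Also added: Venus-CBFb 100 nM / Schedule: 1 h complex formation plus 1 h compound treatment, room temperature / Signal: FRET fluorescence / Read-out: loss of energy transfer signal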
Hck Nef HTS – inhibitors of Nef-activated human Hck kinase, primary screen, biochemical, Z-Lyte FRET, 384-well, Hck-YEEI. Tyrosine-protein kinase HCK (Homo sapiens), P08631. Recombinant Hck-YEEI plus Nef, Z-Lyte FRET kinase assay. inhibition, % at 20 µM. hit rate 0.68% among 220,000. AID 463187, 2010;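 active = Hck-Nef kinase inhibition above about 50%, limit read from the data; inactive = inhibition below that limit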;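 also: 0% = DMSO with Hck plus Nef and 100% = Hck alone without Nef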
14-3-3 Bad inh – inhibitors of 14-3-3 zeta/Bad binding, primary screen, biochemical, TR-FRET, bovine 14-3-3 zeta. 14-3-3 protein zeta/delta (Bos taurus), P63103. TR-FRET 14-3-3zeta/Dy647-pBad peptide displacement, 1 h. inhibition, % at 21.7 µM. hit rate 0.71% among 220,000. AID 781, 2007;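 active = inhibition above about 70%, limit read from the data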;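 also: 0% = full 14-3-3 plus peptide FRET controls and 100% = background without 14-3-3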
RanGTP-Impb inh – inhibitors of RanGTP-importin-beta interaction, primary screen, biochemical, FRET, CFP-Ran, YFP-importin-beta, homogeneous; cell-free CFP-Ran/YFP-importin-beta FRET ratio; Ran GTPase (GTP-bound) - importin-beta complex; AID 2216, 2009; inhibition, % (concentration not given with the values); hit rate 1.1% among 300,000;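 active = more than half of the replicate wells show a fall in the fluorescence ratio signal beyond about 16%, limit read from the data, passing the limit was not always enough; inconclusive = exactly half of the replicate wells pass the set limit; inactive = fewer than half of replicates pass the limit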;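 also: 0% = DMSO wells and 100% = Ran loaded with GDP instead of GTP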
* hit, by the source's call; ? = inconclusive; nt = no result given; [ ] = dose if it differs, or a comment.

SMILES | TbHK1 inh | Runt-SMMHC FRET | Runt-CBFb FRET | Hck Nef HTS | 14-3-3 Bad inh | RanGTP-Impb inh
CCCCNC(=O)c1c(N)n(/N=C/c2ccccn2)c2nc3ccccc3nc12 | -32 | 1 | 2 | 49 | 81* | 4
O=C(C(c1ccccc1)c1ccccc1)N1CCOCC1 | -4 | 3 | -2 | 0 | -3 | 4
CCN1CCN(c2c(C=O)c(Cl)nc3ccc(OC)cc23)CC1 | nt | nt | nt | nt | nt | 5
COC(=O)C1=CNC=C(C(=O)OC)C1c1cccc(OC)c1 | -10 | 100* | 42 | 39 | -4 | 6
Cc1cccc(NC(=O)CN2C(=O)N/C(=C\c3ccc(-c4cccc(C(=O)O)c4)o3)C2=O)c1 | -14 | 80* | 85* | 80* | 3 | 26*
N#Cc1c(NC(=O)c2ccccc2Cl)n(Cc2ccccc2)c2nc3ccccc3nc12 | -8 | 111* | 49 | 22 | 18 | nt
COc1ccc(N2CCN(CCNS(=O)(=O)c3ccc(C)cc3)CC2)cc1 | nt | nt | nt | nt | nt | 3
CC(=O)Nc1sc2c(c1C(N)=O)CCN(Cc1ccccc1)C2 | -11 | 130* | 9 | 5 | 3 | 162*
CCC(=O)c1ccc(N2CCN(C(=O)c3ccccc3)CC2)c(F)c1 | -7 | 0 | 1 | 15 | 0 | 0
O=C(Nc1cccnc1)c1cccc(-c2cc3ccccc3oc2=O)c1 | -14 | -6 | 2 | 10 | 78* | 1
COc1cccc(/C=C/C(=O)OCC(=O)Nc2cccc(S(=O)(=O)N(C)C)c2)c1 | -2 | -3 | -2 | -16 | 95* | -1
Nc1ccccc1C(=O)N1CCCC1 | -2 | 4 | 0 | 9 | -5 | 8
COc1cccc2c1nc(C)c1cc(C)oc12 | 0 | 3 | -1 | 0 | -1 | 33*
CC(CCc1ccccc1)NCc1ccncc1 (stereo not given) | 1 | -1 | 1 | 0 | 90* | 3
CC(NC(=O)c1ccccc1NC(=O)CN1CCc2ccccc2C1)c1ccccc1 (stereo not given) | nt | nt | nt | nt | nt | 4
CC(C)CNc1nc(Oc2ccc(=O)[nH]n2)nc(N(C)C)n1 | 1 | 0 | 2 | 5 | 91* | ?
CCC(C)(C)n1nnnc1CN1CCc2ccccc21 | -12 | 2 | 1 | -1 | -25 | -1
COc1cccc(OCc2cc(C(=O)N3CCN(C)C(c4ccccc4)C3)no2)c1 (stereo not given) | nt | nt | nt | nt | nt | -3
COCCNC(=O)CN1CCN(C(c2ccccc2)c2ccccc2)CC1 | 3 | 5 | 2 | 1 | 88* | 3
CC(=O)N1CCc2c(sc(NC(=O)Cc3ccc(F)cc3)c2C#N)C1 | nt | nt | nt | nt | nt | 2
COc1ccccc1C(=O)N1CCN(Cc2ccc3c(c2)OCO3)CC1 | 3 | 9 | 1 | -8 | 18 | ?
COc1cc2nc3c4ccccc4n(CC#N)c3nc2cc1OC | -11 | 51* | 21 | 2 | 2 | 9
Cc1ccc(SC(CC(=O)c2ccc(F)cc2)C(=O)O)cc1 (stereo not given) | nt | nt | nt | nt | nt | 1
C/C(=N/NC(=O)c1cc(-c2cccc([N+](=O)[O-])c2)n[nH]1)c1ccc(Cl)cc1 | 4 | -1 | 0 | 0 | 77*[fluorescence artefact?] | 1
Cc1ccc(S(C)(=O)=O)cc1C(=O)N1CC(C(N)=O)Oc2ccccc21 (stereo not given) | nt | nt | nt | nt | nt | 0
SMILES | TbHK1 inh | Runt-SMMHC FRET | Runt-CBFb FRET | Hck Nef HTS | 14-3-3 Bad inh | RanGTP-Impb inh
CCOC(=O)c1ccc(N2N=C(C)/C(=C/C=C/c3ccco3)C2=O)cc1 | -10 | -13 | -4 | 8 | -7 | 0
Cc1nc(NCc2ccccn2)c2ccccc2n1 | 4 | -1 | -3 | 1 | 70* | 2
CC(C)(C)C(=O)Nc1nc2c(s1)CN(Cc1ccccc1)CC2 | -1 | 92* | 77* | 14 | -8 | 99*
O=C(CSc1ccccn1)N/N=C/c1ccccc1[N+](=O)[O-] | -11 | 2 | 1 | 1 | 84*[fluorescence artefact?] | -3
CC(=O)c1sc2ccccc2c1OC(=O)c1ccco1 | 1 | 37 | 13 | 32 | 3 | 38*
O=c1c2ccccc2c(C=Nc2ccccc2O)c(O)n1-c1nccs1 | -10 | -18 | -13 | 8 | 1 | 41*
O=C(Nc1ccc2c(c1)oc1ccccc12)c1ccc2c(c1)OCO2 | -11 | 0 | 1 | 3 | 7 | 8
O=C(CSc1nnc(NC(=O)c2ccc(F)cc2)s1)NC1CC1 | nt | nt | nt | nt | nt | -7
C=CCn1cc(/C=N/N2C(=O)C3C4C=CC(C4)C3C2=O)c2ccccc21 (stereo not given) | -12 | 2 | 0 | 12 | 6 | -1
CCN(CC)CCCNC(=O)C1CCC(=O)N(c2ccc(OC)cc2)C1c1ccc(F)cc1 (stereo not given) | 1 | -10 | -2 | 0 | -26 | 54*
OCCCCc1nccc2c1[nH]c1ccccc12 | -10 | -1 | 3 | 15 | 5 | -2
CCC(CO)[n+]1c(C)cc(/C=C2\Sc3ccccc3N2Cc2ccccc2)cc1C (stereo not given) | 13 | 64* | 43 | 2 | -11 | nt
CN(C(=O)CSc1nnnn1-c1ccccc1)C1CCS(=O)(=O)C1 (stereo not given) | -1 | 2 | -2 | 13 | -1 | 5
CS(=O)(=O)c1ccc2nc(NC(=O)c3ccc(NS(=O)(=O)c4ccc(F)c(F)c4)cc3)sc2c1 | -85 | -18 | -1 | 39 | 72* | 0
O=c1c2ccccc2[nH]c2ccc(O)cc12 | nt | nt | nt | nt | nt | 166*
Cn1c(C(=O)NC2CC2)cc(=O)n(C)c1=O | -6 | 0 | -1 | 19 | -11 | ?
Cc1ccc(-c2csc(NC(=O)c3cccc(C)c3)c2C(=O)O)cc1 | nt | nt | nt | nt | nt | 0
Cc1cc(C)c2c(=O)n(CC(=O)N3CCC(Cc4ccccc4)CC3)sc2n1 | -3 | 50* | -15 | -11 | -10 | -4
Cc1ccc(CN2CCN(C(=O)CCN3C(=O)c4ccccc4C3=O)CC2)cc1 | -6 | 5 | 108* | 0 | -9 | 6
CC(=O)N(c1ccc(Cl)cc1)c1cn(C(C)=O)c2ccccc12 | -1 | 4 | 0 | -5 | -8 | ?
COc1ccccc1NC(=O)CSc1nnc(-c2ccc(NC(C)=O)cc2)n1C | 1 | -4 | -3 | 1 | -3 | 5
COc1cccc(C2C(C#N)=C(N)Oc3cc(N)ccc32)c1OC (stereo not given) | 3 | 100* | 72* | -10 | -5 | 105*

High-throughput results deposited in PubChem BioAssay by several laboratories.
